Apaf1 activ: activates human Apaf-1 apoptosome. 330,000 tested, 0.31% active. Apaf-1 apoptosome caspase-3 activation, DEVD-Rh110 fluorescence; hits give low values. activity change, negative = activation, % at 20 µM;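 active = activity change at or below -40% at 20 µM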
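Material: reconstituted apoptosome of Apaf-1, cytochrome c, caspase-9, procaspase-3; times: 30 min preincubation, 50 min reaction, room temperature; measured by: fluorescence, 540 nm emission, 480 nm excitation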
Rh110 act interf: Rh110 signal interference in Apaf-1 activator counter-screen; shares compounds with Apaf1 activ; Rh110 fluorescence interference, quenched caspase reaction, Ex480/Em540; fluorescence interference (activity change), % at 20 µM, hits read low; 980 tested, under 10 active; AID 504616;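 active = mean activity change at or below -40% when tested at 20 µM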
Apaf-1 act conf2: Apaf-1 (human) activation, single-dose confirmed; shares compounds with Apaf1 activ; reconstituted apoptosome caspase-3 activity, DEVD-Rh110 fluorescence; hits give low values; activity change, negative = activation, % at 20 µM; 980 tested, 5% active;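 active = mean activity change at or below -40%, meaning activation of 40% or more, at 20 µM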
A number is an active result; - = inactive; . = no result given. These entries were drawn from the full list.

SMILES	Apaf1 activ	Rh110 act interf	Apaf-1 act conf2
COc1cc(C2NC(=O)NC(C)=C2C(=O)OCC2CCCO2)cc(OC)c1OC (stereo not drawn)	-358.9	-	-
Cc1c(N=Cc2cccs2)c(=O)n(-c2ccccc2)n1C	-182	-	-
CCCCCCSc1ccc(-c2nc3cc(C)ccn3c2NC2CCCCC2)cc1	-	.	.
O=[N+]([O-])c1ccc(N/N=C/c2ccc(O)c(O)c2O)c(S(=O)(=O)N2CCOCC2)c1	-	.	.
COc1cc(NCCCCCCCN)c2ncccc2c1	-	.	.
O=C(COC(=O)/C=C/c1ccc(OC(F)F)cc1)NC1CCCCCC1	-64.2	-	-
C#CC(CC)(CC)NC(=O)/C=C/C(=O)O	-565.9	-	-
CCC(=O)NC1=C(Cl)C(=O)C(NC(=O)CC)=C(Cl)C1=O	-	.	.
CCn1nc(C)c(NC(=O)CCSc2nc(-c3ccco3)cc(C(F)(F)F)n2)c1C	-246	-	-
COc1ccc(NC(=S)N2CCC(C(=O)c3ccc(C)cc3)CC2)cc1	-102.6	-	-
COc1ccc(CC(=O)Nc2ccc(S(=O)(=O)Nc3onc(C)c3C)cc2)cc1OC	-90.5	-	-
COc1ccc(C(=O)/C=C/C(=O)N(CC(=O)NC2CCCCC2)CC2CCCO2)c(O)c1 (stereo not drawn)	-	.	.
CCCCN=Cc1c(C)[nH]n(-c2ccccc2)c1=S	-80.0	-	-
COCc1c(C(=O)OCC(=O)NCCN2C(=O)CSC2=O)oc2ccccc12	-67.3	-	-
O=C(NCc1ccccc1)C1(CC2CC(c3ccccc3)=NO2)CCNCC1 (stereo not drawn)	-	.	.
O=C(/C=C/c1ccc([N+](=O)[O-])cc1)/C=C/c1ccco1	-	.	.
NC(=O)C1CCN(C2=C(Cl)C(=O)c3ccccc3C2=O)CC1	-	.	.
CCC(=O)N(CCc1ccccc1C)Cc1cc2cc3c(cc2[nH]c1=O)OCO3	-	.	.
COc1ccc(O)c(C(c2c(C)[nH][nH]c2=O)c2c(C)[nH][nH]c2=O)c1	-	.	.
COc1ccc(Cn2c(N)c(C#N)c3nc4ccccc4nc32)cc1OC	-	.	.
O=C1Nc2ccccc2N2CCCC12 (stereo not drawn)	-	.	.
CCCC1=Nc2cc(C(=O)NCCCOCC)ccc2Sc2ccccc21	-	.	.
CC1(C(=O)O)Oc2cccnc2NC1=O (stereo not drawn)	-221	-	-
O=C(O)c1cccc(NC2=C(N3CCOCC3)C(=O)c3ccccc3C2=O)c1	-	.	.
CCOC(=O)C1(Cc2ccccc2C)CCCN(C(=O)c2ccc3nccnc3c2)C1 (stereo not drawn)	-330.4	-	-
SMILES	Apaf1 activ	Rh110 act interf	Apaf-1 act conf2
O=C(OCC(=O)N1CCCCC1)c1n[nH]c(=O)c2ccccc12	-572	-	-
CCCCN(CC)S(=O)(=O)c1ccc(C(=O)N(CCCN(C)C)c2nc3cc(C)cc(C)c3s2)cc1	-	.	.
Cc1cc2ccccc2n1CCNC(=O)C1CCCCC1	-	.	.
N#Cc1c2c(c(-n3cnc4ccccc43)n3c1nc1ccccc13)CCC2	-	.	.
Oc1ccc2ccccc2c1C=NC12CN3CCN(CN(C3)C1)C2	-	.	.
CCN1CCN(Cc2ccc(NC(=O)c3cc(NC(=O)c4cc5cccc(OC)c5o4)cc(OC)c3)cc2C(F)(F)F)CC1	-	.	.
C=CC(=O)Nc1ccc(CN2C(=O)N(c3c(Cl)c(OC)cc(OC)c3Cl)Cc3cnc(NCCCCN(CC)CC)nc32)cc1	-	.	.
CCOC(=O)c1ccc(Nc2nc(N)c3cc(OC)c(OC)cc3n2)cc1	-	.	.
Cc1ccc2c(CN3CCCCC3C)cc(=O)oc2c1C (stereo not drawn)	-50	-	-
O=C(Nc1ncccn1)c1cccc(F)c1	-48	-	-
COc1cccc(-c2sc3ccccc3c2-c2ccc(OCCN3CCCCC3)cc2)c1	-	.	.
O=C1C(Cl)=C(N2CCCCC2)C(=O)C(Cl)=C1c1cnc(N2CCCCC2)s1	-	.	.
Cc1ccccc1NC(=S)N/N=C/c1ccc(O)cc1O	-43	-	-
COC(=O)C1=C(C)N(Cc2ccccc2)C(=NCc2ccc(OC)cc2)N[C@H]1c1ccccc1	-	.	.
COc1ccc(C(=O)N(Cc2ccccc2)c2cccc(C)c2)cc1S(=O)(=O)N1CCOCC1	-	.	.
COc1ccc(/C=N/NC(=O)c2nn(-c3ccccc3)c(=O)c3c(N)scc23)cc1	-	.	.
Oc1ccc(C=Nc2cccc3ccccc23)c(O)c1	-	.	.
CC[C@@H](C)[C@@H]1CN([C@@H](C)CN2CCC[C@H]2CN2C(N)=NC[C@H]2CC(C)C)C(=N)N1CCc1ccc(Cl)c(Cl)c1	-	.	.
COC(=O)c1ccc(COC(=O)CCS(=O)(=O)c2ccc(C)cc2)cc1	-53	-	-
CC(C)C[C@@H]1CN=C(N)N1C[C@@H]1CCCN1C[C@H](C)N1C[C@@H](Cc2ccccc2)N(CCCC2CCCC2)C1=N	-	.	.
CN(Cc1ccccc1)S(=O)(=O)c1cn(C)cn1	-113	-	-
O=C1NCC(c2ccccc2)C1C(=O)N/N=C\c1ccc(-c2cccc(Cl)c2Cl)o1 (stereo not drawn)	-	.	.
O=C(O)CCNc1cc(N2CCN(C(=O)c3ccco3)CC2)c2noc3c2c1C(=O)c1ccccc1-3	-	.	.
O=C1c2ccccc2-c2onc3ccc(NCc4ccco4)c1c23	-	.	.
CCOc1ccc(NC(=O)CN(C)C(=O)c2ccccc2OCc2c(C)noc2C)cc1OCC	-	.	.
SMILES	Apaf1 activ	Rh110 act interf	Apaf-1 act conf2
CNC[C@H](CC1CCCCC1)NC[C@H](Cc1ccccc1)NCCC12CC3CC(CC(C3)C1)C2	-	.	.
CCCCCc1cc(=O)oc2c(C(CCN3CCCC(C)C3)c3ccc4c(c3)OCO4)c(OC)cc(OC)c12 (stereo not drawn)	-	.	.
CCOC(=O)c1nn(-c2ccccc2)c(=O)cc1OCC(=O)Nc1cc(C)ccc1OC	-57	-	-
CCC(C)NCCOCCOc1ccc(Br)cc1 (stereo not drawn)	-47	-	-
COc1ccc(C(=O)c2ccc3oc(-c4ccc(OC)cc4)c(C#CCCO)c3c2)cc1	-65	-	-
N=c1n(Cc2ccccc2)c2ccccc2n1CC(O)COc1ccc(Cl)cc1Cl (stereo not drawn)	-	.	.
C#CCOCCOCCOCCNc1nc(N2CCN(C(=O)CCCCCCCCCCNC(=O)[C@H](CO)n3cc(CCCSC)nn3)CC2)nc(N2CCN(C(=O)CCCCCCCCCCNC(=O)[C@H](CCCCN)n3cc(C[C@@H](C)CC)nn3)CC2)n1	-	.	.
CN(C)c1cccc2c1c(NC(=O)c1ccc(F)cc1)nn2C	-	.	.
NS(=O)(=O)c1ccc(NC2=CC(=O)C(=O)c3ccccc32)cc1	-	.	.
COc1cc(Cn2c(N)c(C#N)c3nc4ccccc4nc32)cc(OC)c1	-	.	.
C=CCn1c(SCC(=O)NCCc2ccccc2)nnc1C1CC1	-	.	.
N#Cc1sc2nc(-c3ccccc3)cc(-c3ccco3)c2c1N	-	.	.
Cc1ccc2ccc(C3C(=O)c4ccccc4C3=O)nc2c1	-169.6	-	-
CCCCN(C(=O)c1cccc(S(=O)(=O)N2CCOCC2)c1)c1c(N)n(CCC)c(=O)[nH]c1=O	-84.0	-	-
Cc1cc(C(=O)N/N=C/c2c(C)[nH]n(-c3ccccc3)c2=O)n[nH]1	-	.	.
CCN1C(N(C)CCc2c[nH]c3ccccc23)=N[C@@H](c2cccc(C(F)(F)F)c2)C(C(=O)OC)=C1C	-	.	.
CN1c2cccc3cccc(c23)N(C)C1(C)C	-	.	.

From PubChem BioAssay
